Our source for the Activity values is ChEMBL document CHEMBL4321800, “Synthesis, Identification, and Structure-Activity Relationship Analysis of GATA4 and NKX2-5 Protein-Protein Interaction Modulators” (J Med Chem, 2019).

Common to all, as to type: cell-based
The target of series [1] is T1, GATA4/NKX2-5 (Mus musculus) (UniProt Q08369+P42582). As to the kind of experiment: Inhibition of mouse GATA4/mouse NKX2-5 protein-protein interaction expressed in Chlorocebus aethiops COS1 cells harboring 3xHA reporter gene assessed as transcriptional synergy at 10 uM after 24 hrs by luciferase reporter gene assay relative to control. Details: scale not given: the % may be the effect or the level left. A digest of the protocol: (§1)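 COS-1 cells seeded 14 000/well, grown overnight, then transfected for 6 h in serum- and antibiotic-free medium with pGL3-3xHA reporter (three NKX2-5 sites, 100 ng/well) plus pMT2-GATA4 and pMT2-NKX2-5 (total 50 ng/well), Fugene 6 at 1:3 DNA/reagent. Compound or 0.1% DMSO vehicle for 24 h, then luminescence read. Triplicates, Grubbs outliers removed, expressed as % of control.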
A general note: Reporter assays use an easily measured gene product as a stand-in for the process of interest.

Series [2] deals with Transcription factor GATA-4 (Mus musculus) (UniProt Q08369). The experiment in a line: Inhibition of mouse GATA4 expressed in Chlorocebus aethiops COS1 cells harboring NP-112 reporter gene assessed as BNP promoter-driven transcriptional activity at 10 uM after 24 hrs by luciferase reporter gene assay relative to control. Details: scale not given: the % may be the effect or the level left. A digest of the protocol:
(§2)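 GATA reporter assay: COS-1 cells (14 000/well, overnight) transfected 6 h serum/antibiotic-free with NP-112 reporter (tandem GATA sites plus rat BNP minimal promoter, 100 ng/well) and pMT2-GATA4 (25 ng/well), Fugene 6 1:3. Treated 24 h with compound or 0.1% DMSO. Luminescence read; triplicates, Grubbs outliers removed, % of control.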

In series [3] the test system is COS-1. The experiment in a line: Induction of necrosis in Chlorocebus aethiops COS1 cells assessed as LDH release at 1 to 30 uM after 24 hrs by LDH assay relative to control. The following applies: cos-1, 24 h. A digest of the protocol:
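COS-1 cells in DMEM with 10% FBS at 37 °C, 5% CO₂, plated 10 000/well and exposed next day to 1–30 μM for 24 h. Medium samples mixed with NAD, iodonitrotetrazolium, lactate and phenazine methosulfate in 0.2 M Tris-HCl pH 8.2, 30 min at room temperature. Stopped with acetic acid, A490 read and normalized to maximal and spontaneous release.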

Series [4] relates to COS-1. As to the kind of experiment: Cytotoxicity against Chlorocebus aethiops COS1 cells assessed as reduction in cell viability at 10 uM after 24 hrs by MTT assay relative to control. The following applies: cos-1, 24 h. The method in brief:
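COS-1 cells plated 10 000/well, exposed next day for 24 h (range 1–30 μM). Incubated with 0.5 mg/mL MTT for 2 h at 37 °C, formazan dissolved in DMSO, A550 minus A650 background. Means of 2–3 independent experiments with triplicate wells, % of vehicle-treated cells; toxic if viability fell >10% at 10 μM.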
Background: Tetrazolium assays rely on reduction of a dye to a coloured formazan, in cell work by metabolically active cells.

In series [5] the target is T1, GATA4/NKX2-5 (Mus musculus). As to the kind of experiment: Modulation of mouse GATA4/mouse NKX2-5 protein-protein interaction expressed in Chlorocebus aethiops COS1 cells harboring 3xHA reporter gene assessed as transcriptional synergy at 10 uM after 24 hrs by luciferase reporter gene assay relative to control. The method in brief: as §1
Series [6] addresses Homeobox protein Nkx-2.5 (Mus musculus) (UniProt P42582). As to the kind of experiment: Enhancement of mouse NKX2-5 expressed in Chlorocebus aethiops COS1 cells harboring 3xHA reporter gene assessed as protein-induced transcriptional activity at 10 uM after 24 hrs by luciferase reporter gene assay relative to control. The method in brief:
(§3)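 COS-1 cells seeded 14 000/well and grown overnight. Transfection for 6 h in serum- and antibiotic-free medium with pGL3-3xHA reporter (100 ng/well) and pMT2-NKX2-5 (25 ng/well), Fugene 6 1:3. Compound or 0.1% DMSO vehicle for 24 h, then luciferase luminescence. Triplicate wells with Grubbs outlier removal, % of control.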

For series [7], the target named is Transcription factor GATA-4 (Mus musculus) (UniProt Q08369). The experiment in a line: Enhancement of mouse GATA4 expressed in Chlorocebus aethiops COS1 cells harboring NP-112 reporter gene assessed as BNP promoter-driven transcriptional activity at 10 uM after 24 hrs by luciferase reporter gene assay relative to control. A digest of the protocol:
as §2

Series [8] has as its target T1, GATA4/NKX2-5 (Mus musculus). As to the kind of experiment: Enhancement of mouse GATA4/mouse NKX2-5 protein-protein interaction expressed in Chlorocebus aethiops COS1 cells harboring 3xHA reporter gene assessed as transcriptional synergy at 10 uM after 24 hrs by luciferase reporter gene assay relative to control. A digest of the protocol:
as §1

Series [9] deals with T2, GATA4/NKX2-5 (Rattus norvegicus) (UniProt P46152+O35767). The experiment in a line: Modulation of GATA4/NKX2-5 protein-protein interaction in neonatal Wistar rat cardiomyocytes harboring -534/+4 bp rat BNP proximal promoter assessed as increase in BNP-promoter driven activity at 10 to 30 preincubated for 1 hr followed by hypertrophic agonist endothelin-1 and measured after 24 hrs by luminescence method. The method in brief: (§4)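 Neonatal ventricular myocytes from 2–3-day-old Wistar rats, 50 000/well, cultured 18–20 h in DMEM/F12 with 10% FBS. Transfected 24 h in serum-free CSFM with pGL3-BNP (−534/+4 promoter, 100 ng/well), Fugene 6 1:3. Compound or 0.1% DMSO added in CSFM, endothelin-1 1 h later, luminescence after 24 h. Mean + SD, n = 3; ANOVA with Tukey or Games–Howell.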

The subject of series [10] is COS-1. The experiment in a line: Cytotoxicity against Chlorocebus aethiops COS1 cells assessed as reduction in cell viability at 10 uM after 24 hrs by CellTiter-Glo Luminescent Cell Viability assay relative to control. The following applies: cos-1, 24 h. A digest of the protocol: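 Intracellular ATP read-out (CellTiter-Glo) in COS-1 cells plated and treated as for MTT, 24 h exposure, doxorubicin as positive control. Plates equilibrated 30 min at room temperature, washed with PBS, reagent added, mixed 2 min, 15 min at room temperature, then luminescence. Mean + SEM of three independent experiments, % of vehicle-treated cells.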
A general note: Cellular ATP, detected with luciferase, serves as a proxy for viable cell number.

Series [11] deals with Homeobox protein Nkx-2.5 (Mus musculus) (UniProt P42582). As to the kind of experiment: Inhibition of mouse NKX2-5 expressed in Chlorocebus aethiops COS1 cells harboring 3xHA reporter gene assessed as protein-induced transcriptional activity at 10 uM after 24 hrs by luciferase reporter gene assay relative to control. Details: scale not given: the % may be the effect or the level left. The method in brief:
as §3

For series [12] the target is unchanged. The experiment in a line: Modulation of mouse NKX2-5 expressed in Chlorocebus aethiops COS1 cells harboring 3xHA reporter gene assessed as protein-induced transcriptional activity at 10 uM after 24 hrs by luciferase reporter gene assay relative to control. The method in brief: as §3
Series [13] deals with Transcription factor GATA-4 (Mus musculus) (UniProt Q08369). As to the kind of experiment: Modulation of mouse GATA4 expressed in Chlorocebus aethiops COS1 cells harboring NP-112 reporter gene assessed as BNP promoter-driven transcriptional activity at 10 uM after 24 hrs by luciferase reporter gene assay relative to control. The method in brief:
as §2

For series [14], the target named is T2, GATA4/NKX2-5 (Rattus norvegicus). The experiment in a line: Modulation of GATA4/NKX2-5 protein-protein interaction in neonatal Wistar rat cardiomyocytes harboring -534/+4 bp rat BNP proximal promoter assessed as reduction in BNP-promoter driven activity at 10 to 30 preincubated for 1 hr followed by hypertrophic agonist endothelin-1 and measured after 24 hrs by luminescence method. A digest of the protocol:
as §4

Series [15] has the same target. As to the kind of experiment: Modulation of GATA4/NKX2-5 protein-protein interaction in neonatal Wistar rat cardiomyocytes harboring -534/+4 bp rat BNP proximal promoter assessed as reduction in hypertrophic response at 30 preincubated for 1 hr followed by hypertrophic agonist endothelin-1 and measured after 24 hrs by luminescence method. The method in brief:
as §4

Calls of active or inactive are those of the source. No cut-off for these calls is given here.

Chain of Homeobox protein Nkx-2.5 (Mus musculus) (P42582 whole entry): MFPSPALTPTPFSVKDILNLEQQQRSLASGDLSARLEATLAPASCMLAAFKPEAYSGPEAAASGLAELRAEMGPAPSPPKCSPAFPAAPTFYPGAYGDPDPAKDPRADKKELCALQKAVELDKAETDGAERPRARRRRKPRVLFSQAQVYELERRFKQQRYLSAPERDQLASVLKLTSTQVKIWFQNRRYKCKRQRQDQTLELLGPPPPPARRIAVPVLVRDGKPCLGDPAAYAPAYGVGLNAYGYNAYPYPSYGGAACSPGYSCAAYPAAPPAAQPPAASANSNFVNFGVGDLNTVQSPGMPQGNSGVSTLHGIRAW
Chain of Transcription factor GATA-4 (Mus musculus) (Q08369 whole entry): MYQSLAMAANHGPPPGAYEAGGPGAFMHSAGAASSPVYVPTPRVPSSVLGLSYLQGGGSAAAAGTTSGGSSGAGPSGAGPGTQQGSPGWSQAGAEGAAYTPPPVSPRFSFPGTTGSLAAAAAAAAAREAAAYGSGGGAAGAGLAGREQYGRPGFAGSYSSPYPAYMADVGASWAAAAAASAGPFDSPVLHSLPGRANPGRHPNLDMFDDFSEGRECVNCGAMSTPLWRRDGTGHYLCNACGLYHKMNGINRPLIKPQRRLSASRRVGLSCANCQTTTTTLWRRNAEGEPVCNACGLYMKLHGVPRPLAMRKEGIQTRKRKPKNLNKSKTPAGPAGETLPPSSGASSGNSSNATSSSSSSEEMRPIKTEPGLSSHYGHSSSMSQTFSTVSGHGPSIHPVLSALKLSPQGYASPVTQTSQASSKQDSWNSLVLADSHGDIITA

As for `CC(=O)N(Cc1ccc(N(C)C)cc1)c1c(-c2ccccc2)noc1C`, the Activity is 28% in series [1], 47% in series [2], under 8% in the series with COS-1 [3] and over 10% in the series with COS-1 [4].

As for `CCc1noc(C)c1C(=O)Nc1ccc(N(CC)CC)cc1`, the results for the Activity in series [5], in series [6] and in series [7] were 100%, 160% and 140%, respectively.

For the molecule `Cc1onc(-c2ccccc2)c1C(=O)N(C1=NC(C)CS1)c1ccc(Cl)cc1` (configuration not stated), the Activity is 170% in [8]; 110% in series [6]; 220% in [7]; under 8% with COS-1 [3]; “Non-Toxic” with COS-1 [10]. Moreover, the result in series [9] was Active.

As for `CCN(c1ccc(NC(=O)c2c(C)noc2-c2ccccc2)cc1)C(C)C`, the Activity is 31% in series [11]; 25% in series [1]; 41% in series [2]; under 8% in the series with COS-1 [3]; over 10% in the series on COS-1 [4].

As for `CCN(CC)c1ccc(NC(=O)c2csc(C)c2-c2ccccc2)cc1`, the Activity in [5] is 33%; in [12], 39%; in series [13] it was 58%; in the series with COS-1 [3] it was under 8%; with COS-1 [4], “Non-Toxic”.

Turning to `Cc1cc(-c2onc(C)c2C(=O)Nc2ccc3oc(-c4ccccc4)cc(=O)c3c2)no1`, the Activity stood at 110% in series [6] and 120% in series [7].

Turning to `CCN(CC)c1ccc(NC(=O)c2cnc3ncccn23)cc1`, the Activity in [8] is 140%; in series [6], 120%; in series [7] it was 130%; with COS-1 [3] it was under 8%.

As for `CCN(c1ccc(NC(=O)c2cnsc2)cc1)C(C)C`, the Activity in [11] came out at 11%; in [1] it was 12%; in series [2], 20%. Besides, the result in series [14] and in [15] was Active.

Take `CCC(=O)N(Cc1ccc(N(CC)CC)cc1)c1c(-c2ccccc2)noc1C`: the Activity was 34% in series [11]; 22% in series [1]; 43% in series [2]; under 8% in the series on COS-1 [3]; over 10% with COS-1 [4]; over 10% in the series on COS-1 [10].

On to `CCN(CC)c1ccc(NC(=O)c2c(C)noc2-c2snnc2C)cc1`, for which the Activity in series [11] is 21%; in series [13], 68%; in [1], 24%; in the series on COS-1 [3], under 8%; in the series with COS-1 [4] it was over 10%. For the same molecule, the outcome in series [9] was Active.

`CCN(CC)c1ccc(NC(=O)c2cnsc2)cc1`: the Activity in series [11] is 16%; in [13], 48%; in series [1], 27%; with COS-1 [3] it was under 8%; in the series with COS-1 [10], “Non-Toxic”.

As to `CCN(CC)c1ccc(NC(=O)c2c(C)noc2-c2ccccc2)cc1`, the Activity in series [11] is 29%; in series [1], 29%; with COS-1 [3], under 8%; with COS-1 [4], over 10%.

For `Cc1onc(-c2ccccc2)c1COc1ccc(C(=O)OCCC#N)cc1`, the Activity in series [11] is 29%; in [1], 26%; in [2], 41%; in the series on COS-1 [3] it was under 8%; in the series on COS-1 [4], over 10%; in the series on COS-1 [10] it was over 10%.

As for `CC(=O)COC(=O)c1ccc(OCc2c(-c3ccccc3)noc2C)cc1`, the Activity in [5] is 37%; in series [12], 41%; in series [2], 44%; in the series with COS-1 [3] it was under 8%; in the series with COS-1 [4], over 10%.

Consider `CCN(CC)c1ccc(NC(=O)c2c(-c3ccccc3)noc2C)cc1`, for which the Activity was 50% in series [5]; 49% in series [12]; 62% in [13]; under 8% in the series with COS-1 [3]; over 10% in the series on COS-1 [10].

As to `CCN(CC)c1ccc(NC(=O)c2cc(C)oc2-c2ccccc2)cc1`, the Activity in series [5] was 35%; in series [12], 37%; in series [13], 49%; in the series with COS-1 [3] it was under 8%; in the series on COS-1 [4] it was over 10%.

For `CCN(CC)c1ccc(NC(=O)c2c(-c3cccc([N+](=O)[O-])c3)noc2C)cc1`, the Activity in series [5] was 65%; in the series on COS-1 [3], under 8%; in the series with COS-1 [4], “Non-Toxic”.

`COc1ccc(-c2cc(NC(=O)c3ccc(C(C)(C)C)cc3)n[nH]2)cc1`: the Activity is 40% in series [2], under 8% in the series with COS-1 [3] and “Non-Toxic” in the series on COS-1 [10].
